TAG inh = inhibitors of triacylglycerol accumulation, primary screen, cell-based, uHTS, fluorescence, H9c2. H9c2 cells, Nile Red lipid (TAG) fluorescence; cells loaded with 200 µM oleic acid. inhibition, % at 12.5 µM. 230,000 compounds, 0.66% hits. AID 651582, 2012;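 active means pattern-corrected inhibition of lipid staining of at least 50% with the nuclear-stain viability signal not falling by more than 50%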;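 further: 0% = DMSO wells and 100% = triacsin C control wells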
AHR activator = AHR activators, primary screen, cell-based, luminescence, luciferase reporter, human | Aryl hydrocarbon receptor (Homo sapiens), P35869 | AHR-responsive luciferase reporter cells | activation, % at 5 µM | 320,000 compounds, 2.5% hits | AID 2796, 2010; in the data active means activation above about 47%;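 further: 0% = vehicle wells and 100% = reference agonist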
Target sequence (P35869 whole entry, looked up): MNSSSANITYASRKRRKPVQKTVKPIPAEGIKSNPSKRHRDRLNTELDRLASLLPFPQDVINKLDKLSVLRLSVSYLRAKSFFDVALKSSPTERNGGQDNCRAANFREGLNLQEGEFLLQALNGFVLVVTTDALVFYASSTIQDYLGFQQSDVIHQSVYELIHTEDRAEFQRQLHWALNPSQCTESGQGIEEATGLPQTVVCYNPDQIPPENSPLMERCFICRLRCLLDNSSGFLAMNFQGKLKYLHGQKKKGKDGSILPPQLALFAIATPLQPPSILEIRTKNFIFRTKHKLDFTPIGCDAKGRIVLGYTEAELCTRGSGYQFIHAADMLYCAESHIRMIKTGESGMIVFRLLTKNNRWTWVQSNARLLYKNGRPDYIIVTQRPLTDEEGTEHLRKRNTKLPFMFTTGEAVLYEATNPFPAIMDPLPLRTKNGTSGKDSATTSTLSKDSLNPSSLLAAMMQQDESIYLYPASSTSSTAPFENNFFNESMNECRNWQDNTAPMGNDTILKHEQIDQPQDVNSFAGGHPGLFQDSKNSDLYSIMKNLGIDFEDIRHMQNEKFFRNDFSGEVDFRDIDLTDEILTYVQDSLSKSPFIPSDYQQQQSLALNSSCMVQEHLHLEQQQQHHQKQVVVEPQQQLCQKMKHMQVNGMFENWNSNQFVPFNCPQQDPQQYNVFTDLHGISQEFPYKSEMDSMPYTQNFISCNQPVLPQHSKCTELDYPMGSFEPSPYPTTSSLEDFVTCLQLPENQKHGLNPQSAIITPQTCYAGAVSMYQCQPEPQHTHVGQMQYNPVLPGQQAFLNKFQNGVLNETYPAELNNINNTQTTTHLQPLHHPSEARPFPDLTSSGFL
Tb MetRS inh = T. brucei MetRS inhibitors, primary screen, biochemical, luminescence | 360,000 compounds, 0.4% hits | methionyl-tRNA synthetase (Trypanosoma brucei brucei) | inhibition, % at 11.9 µM | purified T. brucei MetRS, ATP depletion, Kinase-Glo luminescence;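 active means inhibition above a per-plate cutoff of the control wells' mean inhibition plus 3 SD, cut at about 5.5% in these data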;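 further: 0% = DMSO wells median and 100% = median of wells with control inhibitor compound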
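Test system: purified T. brucei MetRS enzyme. Also added: ATP, methionine and E. coli bulk tRNA substrates. Compound: 11.9 µM single point. Schedule: 15 min enzyme-compound preincubation, 2 h reaction, 10 min detection, 25 °C. Signal: luciferase luminescence of residual ATP, Kinase-Glo. Evaluation: percent inhibition versus plate control medians. Controls: DMSO wells, low control.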
Efflux pump inh = inhibitors of Candida efflux pumps in yeast, primary screen, S. cerevisiae, Nile Red, multiplex. S. cerevisiae Candida pump triplex. inhibition, % at 10 µM. 330,000 compounds, 0.44% hits;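 active means plate passing quality check with inhibition over a set limit, or well fluorescence over plate mean plus 4 SD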;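 further: Nile Red retained in pooled yeast measured as flow cytometry median fluorescence; 0% = buffer negative control and 100% = Enniatin B positive control; higher means more Nile Red kept so more efflux inhibition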
SMARCA2 act = SMARCA2 (BRM) function activators, primary screen, cell-based, luminescence, high throughput | MG213 cells, MMTV-luciferase reporter, dexamethasone, overnight | activation, % at 9.1 µM | 370,000 compounds, 1% hits | AID 652017, 2013; in the data active means activation above about 7.8%;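 further: 0% = vehicle wells and 100% = reference activator wells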
* = called active by the depositor; . = no result shown. Sampled rows, rich in hits. Any-hit rate of the full collection: about 4.1%.

SMILES	TAG inh	AHR activator	Tb MetRS inh	Efflux pump inh	SMARCA2 act
O=C(CC1CCCC1)N1CC[C@H]2[C@H](CCCN2Cc2cc(F)cc(F)c2)C1	.	.	.	.	-1
O=C(OCc1nc2ccccc2[nH]1)C12CC3CC(CC(C3)C1)C2	.	0	47*	0	-1
CCN(CC)CCNC(=O)c1cc2c(-c3cccc(OC)c3)nn(C)c2s1	.	48*	-1	0	0
O=C(Nc1nc(-c2ccc(Br)cc2)cs1)c1cccnc1	1	9	0	0	-4
O=C(NC(=S)NNC(=O)c1cccs1)c1ccccc1	-12	52*	0	0	0
S=c1nc(-c2ccccc2)[nH]n1-c1ccccc1	.	108*	0	0	-1
Cc1ccccc1Nc1nc(-c2sc(NC(=O)c3ccccc3)nc2C)cs1	.	62*	.	0	.
CCCc1nn(C)c(C(=O)Nc2cccc(Cl)c2)c1Cl	.	89*	0	0	-3
CCCOc1ccccc1N/C(N)=N/c1nc(C)cc(C)n1	3	56*	0	0	-1
Cc1[nH]c2ccccc2c1/C=N\NC(=O)CNc1ccc2c(c1)OCO2	.	68*	0	0	-2
Cc1cc(=O)[nH]c(SCC(=O)Nc2ccc(F)c(F)c2)n1	.	.	.	.	-3
O=[N+]([O-])c1ccc(C2=Nc3cc(Cl)ccc3OC2)cc1	-16	67*	1	0	-2
Cc1cc(NC(=O)c2ccc(NS(=O)(=O)c3ccccc3F)cc2)no1	.	.	.	.	-4
O=C(/C=C/c1ccco1)Nc1ccc2c(c1)OCO2	-12	72*	0	0	3
CCOC(=O)c1c(C)[nH]c(C)c1C(=O)Cn1nnc(-c2ccccc2C)n1	13	49*	0	0	0
CCOC(=O)[C@@]12CN(C(=O)OC(C)(C)C)CC=C1N(Cc1ccc(OC)cc1)C(=O)[C@H]2CC(=O)NCCCN1CCCC1=O	.	.	.	.	-4
Cc1ccc(C2CCC3(CCC(=O)N3CCOC(=O)Nc3cccc(C#N)c3)CC2)cc1 (centres undefined)	.	.	.	.	-3
CCN1CCN(C(=O)c2cc3cc(F)ccc3[nH]2)CC1	.	65*	-2	0	-2
Cc1ccc(S(=O)(=O)Nc2cc(C(=O)O)ccc2N2CCC(C)CC2)cc1C	.	.	.	.	2
O=C(Nc1ccccc1)c1ncoc1-c1ccc(Cl)cc1	0	57*	-1	0	1
COC(=O)Cn1cc(/C=N/NC(=O)COc2cccc3cccnc23)c2ccccc21	2	25	0	-1	2
COc1ccc(-c2c(-c3ccc(OC)nc3)c3ccccc3n2C)cc1	40	63*	0	0	-2
CCn1c2ccccc2c2cc(C=NNC(=O)c3ccoc3C)ccc21	.	.	.	.	0
CC(=O)N(CCc1ccccc1)Cc1cc2cc(C)ccc2[nH]c1=O	.	54*	0	0	-1
O=C1C=C[C@H]2CC[C@@H](O)[C@@H]1[C@@H]2Sc1ccccc1	.	.	.	.	4
SMILES	TAG inh	AHR activator	Tb MetRS inh	Efflux pump inh	SMARCA2 act
O=C1C(c2ccnc3ccccc23)=C(O)c2ccccc21	5	54*	-1	0	6
Cc1ccc(C(=O)Nc2cc(Cl)ccc2Oc2ccccc2)cc1[N+](=O)[O-]	.	67*	0	0	-2
COc1ccc(Cn2cc(CN3[C@@H](C)COc4cc(Br)ccc4S3(=O)=O)nn2)cc1	.	.	.	.	-5
C/C(=N\NC(=O)c1ccc(C)cc1C)c1ccc2c(c1)Nc1ccccc1S2	.	0	0	0	11*
COc1cccc(/C(N)=N/OC(=O)Cc2ccccc2[N+](=O)[O-])c1	4	60*	0	0	1
CCCCNC(=O)C[C@@H]1C(=O)N(CCc2ccc(Cl)cc2)C2=CCCCC[C@]21C(=O)OC	.	.	.	.	-1
COc1cc2c(cc1OC)CN(CC(=O)Nc1ccccc1C#N)CC2	18	50*	-1	0	1
Cn1cccc1/C=C(\C#N)C(N)=S	20	6	-1	0	-3
C[N+]1=C(N)NC2=C3CCCCC3n3c(=O)n(-c4ccccc4)c(=O)n3C2C1 (centres undefined)	.	.	.	.	-4
CCOC(=O)[C@]12CCCCC/C=C\1N(Cc1ccc(OC)cc1)C(=O)[C@H]2CC(=O)NCc1cccc2ccccc12	.	.	.	.	-4
O=C(CSC1=Nc2ccccc2C2CC=NN12)NCc1ccco1 (centres undefined)	-1	66*	0	0	-4
CC(O)CNc1nc2sc3c(c2c(=O)n1CCc1ccccc1)CCCCC3 (centres undefined)	25	5	-1	0	-2
Cn1c(SCC(=O)NCC2CCCO2)ncc(C(=O)Nc2ccc(F)cc2)c1=O (centres undefined)	-6	51*	0	0	-3
CC1CN(C(=O)Nc2ccc3c(c2)OCO3)CC(C)O1 (centres undefined)	.	52*	0	0	4
COc1ccc2nc(-c3ccccn3)[nH]c2c1	70*	47*	-1	0	3
CC/C=C(/NC(C)=O)c1ccccc1	-19	0	0	0	2
c1ccc(-c2csc(-c3ccncc3)n2)cc1	-3	6	-1	0	-2
COc1cc(-c2cnc3c(NC(C)=O)cc(-c4ccc(N5CCN(C)CC5)cc4)cn23)cc(OC)c1OC	14	.	1	.	-4
COc1cc(NC(=O)c2cnc(N)s2)cc(C(=O)Nc2cccc(C(F)(F)F)c2)c1	35	27	-1	0	2
Cn1c2ccc(F)cc2c2nc3ccccc3nc21	-9	43	0	0	2
COc1cc(C(=O)Nc2nnc(C)s2)cc(OC)c1OC	0	69*	0	0	-1
N#Cc1cc2c(=O)n3ccccc3nc2n(CCCn2ccnc2)c1=N	.	102*	0	0	6
O=C(CCc1ccccc1)N[C@H]1[C@H](OCc2ccccc2)CCC[C@@]12C(=O)N(Cc1ccccc1)c1ccc(-c3cnccn3)cc12	.	.	.	.	-6
COc1cc2c(cc1NC(=O)C(C)N1CCN(S(=O)(=O)c3ccc(C)c(C)c3)CC1)oc1ccccc12 (centres undefined)	.	59*	-1	0	-2
Oc1ccccc1C=NNc1nc2ccccc2s1	10	.	0	.	-2
Cc1ccc2c(c1)N1C(=O)c3ccccc3C1C1=C(CC(C)(C)CC1=O)N2 (centres undefined)	41	50*	-1	0	-4
CCOc1cc(/C=N/NC(N)=S)cc(Br)c1OCc1ccccc1C	-8	21	-1	0	.
CCCC(=O)N1CCC(C(=O)NC2CCCc3ccccc32)CC1 (centres undefined)	.	.	.	.	-4
CCn1nc(C(=O)Nc2ccccc2N2CCCC2)c2ccccc2c1=O	0	13	0	0	0
